Assay outcomes as filed in PubChem.
Only some compounds are listed: those with a hit (about 1.9% of all), similar ones and a draw of the others.
MBD2 inh = inhibitors of MBD2 binding to methylated DNA, primary screen, biochemical, TR-FRET, DNA-binding domain, human; Methyl-CpG-binding domain protein 2 (Homo sapiens), Q9UBB5; MBD2 binding to methylated oligonucleotide; inhibition, % at 4.4 µM; actives 0.31% (n = 370,000); in the data active = inhibition above about 13%
Rin1-Abl PPI inh = inhibitors of Rin1-Abl protein binding, primary screen, biochemical, TR-FRET | inhibition, % at 7.35 µM | actives 0.4% (n = 360,000) | AID 588664, 2011; in the data active = inhibition above about 5%, passing the limit was not always enough
LEDGF integ inh = blockers of LEDGF/p75-dependent integrase strand transfer – biochemical, TR-FRET, high throughput, primary screen. HIV-1 integrase (with human LEDGF/p75). TR-FRET IN-LEDGF/p75 DNA integration, Eu/Cy5. inhibition, % at 3.7 µM. actives 0.64% (n = 370,000). AID 743269, 2014;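 active = inhibition above the screen-wide mean plus 3 SD, cut at about 13% in these data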;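 also: signal is the Cy5 over europium emission ratio at 671 and 618 nm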
TDP2 absorb = human TDP2 enzyme inhibitors, primary screen, biochemical, epi absorbance, recombinant enzyme; actives 0.34% (n = 370,000); Tyrosyl-DNA phosphodiesterase 2 (Homo sapiens), O95551; AID 720702, 2013; T5PNP hydrolysis, p-nitrophenol absorbance 415 nm; inhibition, % at 12.8 µM;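 active = inhibition above the mean of all tested compounds plus 3 SD, set per campaign, cut at about 25% in these data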
Target sequence (O95551 whole entry, looked up): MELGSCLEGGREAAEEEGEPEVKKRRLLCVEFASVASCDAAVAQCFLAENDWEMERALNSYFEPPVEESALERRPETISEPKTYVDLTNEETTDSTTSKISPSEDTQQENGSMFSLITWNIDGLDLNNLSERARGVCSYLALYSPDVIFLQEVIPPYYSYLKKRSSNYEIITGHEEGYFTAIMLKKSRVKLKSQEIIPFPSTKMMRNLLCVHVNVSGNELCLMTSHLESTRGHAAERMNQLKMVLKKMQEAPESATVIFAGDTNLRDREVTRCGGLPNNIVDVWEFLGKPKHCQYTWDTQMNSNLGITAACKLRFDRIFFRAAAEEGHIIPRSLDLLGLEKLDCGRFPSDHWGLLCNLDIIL
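Evaluation: % inhibition relative to enzyme-containing and enzyme-free wells. Material: recombinant human TDP2. Benchmarks: enzyme-free and DMSO wells. Timing: enzyme reaction with compound for 2 h at 37 °C. Compound dosing: 12.8 µM only. Measured by: p-Nitrophenol epi absorbance. Reagent: T5PNP substrate at 5 mM, a TopII-DNA adduct mimic. Replication: single well per compound.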
UHRF1 binding = UHRF1 methylated DNA binding inhibitors, primary screen, counter-screen for MBD2 inhibitor project, biochemical, TR-FRET, human UHRF1, single concentration; inhibition, % at 4.4 µM; actives 0.75% (n = 370,000); AID 687016, 2013; UHRF1 binding to methylated oligo;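 also: UHRF1 SRA domain binding a hemimethylated CpG hairpin DNA probe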
UHRF1 DNA bind = UHRF1 methylated DNA binding inhibitors, counter-screen for MBD2 inhibitor project, biochemical, TR-FRET, human UHRF1; shares compounds with MBD2 inh; UHRF1 binding to methylated oligonucleotide; inhibition, % at 4.4 µM; actives 25% (n = 1,000); AID 720530, 2013;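 also: UHRF1 SRA domain binding a labeled hemimethylated CpG hairpin DNA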
MBD2 DBD conf = inhibitors of MBD2 binding to methylated DNA, confirmation, biochemical, TR-FRET, DNA-binding domain, human | inhibition, % at 4.4 µM | TR-FRET MBD2-DBD binding to methylated oligonucleotide | AID 720531, 2013 | shares compounds with MBD2 inh | actives 26% (n = 1,000); in the data active = inhibition above about 14%
Hits are given with their value; n = inactive; x = no result given. Rule as the data show it, unless noted: active = inhibition above about 21%; inactive = the rest.

SMILES	MBD2 inh	Rin1-Abl PPI inh	LEDGF integ inh	TDP2 absorb	UHRF1 binding	UHRF1 DNA bind	MBD2 DBD conf
CCC(=O)N1CCc2cc(Br)c(S(=O)(=O)NC3CCN(Cc4ccccc4)CC3)cc21	n	x	n	n	n	x	x
O=C(NCCCN1CCOCC1)C(=O)NCc1ccc(Cl)cc1	13.1	n	n	n	n	n	n
CCCCC(=O)N1CCN(C(=O)c2ccc3nc(C)n(C4CCCC4)c3c2)CC1	n	x	n	n	n	x	x
O=C(CSCc1ccccc1)Nc1ccc(F)c(F)c1	16.2	n	n	n	n	n	n
O=C(c1ccc(N2CCOCC2)cc1[N+](=O)[O-])N1CCOCC1	14	n	n	n	n	n	n
O=C(COC(=O)CN1C(=O)c2ccccc2C1=O)Nc1ccccc1[N+](=O)[O-]	19.2	n	n	n	23.6	n	n
COc1ccccc1S(=O)(=O)N(C)C[C@H]1Oc2cc(C#CCC3CCCC3)ccc2S(=O)(=O)N([C@H](C)CO)C[C@H]1C	14	n	n	n	22	n	n
COc1ccc2cc3cc(C(=O)Nc4ccc(F)cc4)sc3nc2c1	28.6	x	n	n	n	29.4	27.6
O=C(O)CCc1ccc(-c2ccc(Br)cc2)n1Cc1ccco1	n	n	n	n	n	x	x
Cn1c(-c2ccccc2)cc(=O)n1-c1ccccc1	62.5	n	n	n	n	n	n
CCN(c1ccccc1)S(=O)(=O)c1cc(C(=O)O)ccc1C	25	n	n	n	60	51	27
Cc1onc(-c2c(Cl)cccc2Cl)c1C(=O)NCCc1ccc(S(N)(=O)=O)cc1	14	n	n	n	32	n	n
COc1ccc(NC(=O)CSc2nnc(-c3cnccn3)n2C)cc1OC	n	n	n	n	n	x	x
CCOC(=O)[C@@]12CCC3=C1N(CCC3)C(=O)[C@H](CC(=O)NCCCN1CCCC1=O)C2	n	x	n	n	n	x	x
CCOC(=O)Nc1ccc2c(c1)[C@]1(CC(=O)N(CC(C)C)C1c1ccccc1)C(=O)N2C (some centres not stated)	n	x	n	n	n	x	x
Cc1ccccc1NC(=O)c1ccc(CN2CCc3ccccc3C2)cc1	33.6	n	n	n	n	n	n
COc1ccc(S(=O)(=O)Nc2cc3c4c(c2)CC(=O)N4CCC3)cc1	n	n	n	n	n	x	x
c1ccc(-c2ccc3nnnn3n2)cc1	n	n	n	n	n	x	x
O=C(NCCCN1CCCC1=O)Nc1ccc(Cl)cc1	13.9	n	n	n	n	n	n
NS(=O)(=O)c1ccc(CCNC(=O)CCS(=O)(=O)c2ccc(Br)cc2)cc1	17.3	n	n	n	29.3	43.6	29.7
COc1ccc(-n2c(SCc3ccc([N+](=O)[O-])cc3)nnc2-c2ccco2)cc1	n	x	n	n	n	x	x
COC(=O)[C@H]1[C@H](c2ccccc2)[C@H](C(=O)OC)O[C@H]1c1ccccc1	n	n	n	n	n	x	x
CC1=C(C(=O)N2CCOCC2)CC(CC(=O)NC2CC2)C(=O)N1Cc1ccccc1 (configuration not stated)	n	n	n	n	n	x	x
O=C(COC(=O)/C=C/c1ccco1)NCc1ccccc1	n	n	n	n	n	x	x
CC(C)(C)NC(=O)NC(=O)CSc1nnc(COc2ccccc2Cl)o1	20.7	n	n	n	30.9	n	n
SMILES	MBD2 inh	Rin1-Abl PPI inh	LEDGF integ inh	TDP2 absorb	UHRF1 binding	UHRF1 DNA bind	MBD2 DBD conf
COc1ccc(-n2nc(C(=O)NCc3ccco3)c3ccccc3c2=O)cc1	n	n	n	n	n	x	x
CC(CCN1CCC(C(O)(c2ccccc2)c2ccccc2)CC1)Oc1cccc(C(F)(F)F)c1 (configuration not stated)	n	x	n	n	n	x	x
N/C(=N\OC(=O)/C=C/c1ccccc1Cl)c1ccccn1	n	n	n	n	n	x	x
O=C(COC(=O)c1cc[n+]([O-])cc1)Nc1ccc(SC(F)F)cc1	n	n	n	n	n	x	x
CC1=C(C(=O)NCc2ccc(Cl)cc2)C2(CCC(C)CC2)OC1=O (configuration not stated)	n	n	n	n	n	x	x
CCN(CC)S(=O)(=O)c1ccc(N2CCOCC2)c(NC(=O)c2nn(C)c(=O)c3ccccc23)c1	13.9	n	n	n	n	n	n
O=C(CSCc1ccc(F)cc1)Nc1ccccc1	n	n	n	n	n	x	x
Cn1cnc([N+](=O)[O-])c1S(=O)(=O)Oc1ccccc1	14.4	n	n	n	n	n	n
Cc1ccc2c(nc3s/c(=C\c4ccc(-c5ccccc5C(=O)O)o4)c(=O)n32)c1C	14.8	n	n	n	34.3	n	n
O=C(C(=O)N1CCC(CNS(=O)(=O)c2ccccc2OC(F)(F)F)CC1)c1cccs1	28	x	n	n	27	n	n
Cc1[nH]c2ccc(C(=O)O)cc2c1C	n	n	n	n	n	x	x
COc1ccc(CC(=O)N2N=C(C)CC2(O)c2cccnc2)cc1 (configuration not stated)	n	n	n	n	n	x	x
Cc1cc(C)n(Cc2ccc(C(=O)O)cc2)n1	n	n	n	n	n	x	x
COc1ccc(Cn2c(=O)[nH]c3cc(OC)c(OC)cc3c2=O)cc1	17	n	n	n	31	n	n
O=S(=O)(NCC(Nc1ccc(Cl)cc1)c1ccccc1)c1ccccc1 (configuration not stated)	n	n	n	n	n	x	x
CCC(=O)OCC(=O)Nc1ccc(OC)cc1[N+](=O)[O-]	n	n	n	n	n	x	x
CCN(CC)CCN1C(=O)c2cccc3cc(N)cc(c23)C1=O	14.3	n	n	n	n	n	n
CC(C)[C@H](NS(=O)(=O)c1ccc2c(c1)OCCO2)C(=O)OCC(=O)Nc1ccccc1	18.9	n	n	n	28.3	n	n
COc1ccc(CNC(=O)O[C@H]2CN(C(=O)OC(C)C)N(C(=O)OC(C)C)[C@@H]3CN(S(=O)(=O)c4ccc(C)cc4)C[C@]23O)cc1OC	n	n	n	n	n	x	x
CC(C)CN(C(=O)CSc1nc2ccccc2c(=O)[nH]1)c1c(N)n(CC(C)C)c(=O)[nH]c1=O	24.7	n	n	n	n	n	n
